This note sets out measurements from ChEMBL document CHEMBL1212900, “Falcipain inhibitors: optimization studies of the 2-pyrimidinecarbonitrile lead series” (J Med Chem, 2010).

Molecules are shown by their SMILES. Bounds are passed on as bounds.

The nature of test [1]: Inhibition of Plasmodium falciparum falcipain-2 expressed in Escherichia coli. The method in brief: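 Recombinant E. coli-expressed, refolded enzyme at 0.25 nM in 100 mM sodium acetate pH 5.5, 500 μM CHAPS, 10 mM DTT, DMSO ≤1%. Substrate H-D-Val-Leu-Arg-AFC at 30 μM final. Inhibitor dilutions mixed with substrate, enzyme added last; fluorescence followed 1 h at room temperature. IC50 from percent activity versus concentration.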

Test [2] in a line: Inhibition of Plasmodium falciparum falcipain-3 expressed in Escherichia coli. In short, it runs like this:
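Refolded recombinant enzyme from E. coli, 2 nM, in 100 mM sodium acetate pH 5.5 with 500 μM CHAPS and 10 mM DTT, DMSO up to 1%. H-D-Val-Leu-Arg-AFC at 150 μM final. Reaction started by enzyme addition; fluorescence monitored 1 h at room temperature. IC50 derived from percent activity plotted against inhibitor concentration.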

The next test concerns Plasmodium falciparum. Nature of the test: Antiplasmodial activity against Plasmodium falciparum W2 after 48 hrs. Format: functional, organism-based. The settings on record: W2, 48 h. The method in brief:
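W2 P. falciparum grown in human erythrocytes, 2% hematocrit, RPMI with 10% human serum or 0.5% AlbuMAX II; sorbitol-synchronized. Serial dilutions from DMSO stocks added at ring stage for 48 h, medium and drug renewed at 24 h. Cells fixed in 1% formaldehyde, stained with YOYO-1, parasitemia counted by flow cytometry; IC50 from percent parasitemia versus untreated controls.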

For the compound `CC(C)CN(NC(=O)C(C)(C)c1ccc(OCCN2CCOCC2)cc1)c1nc(C#N)ncc1Br`, the figures for the IC50 (in test [1]; in test [2]; in the test on Plasmodium falciparum) were 3 nM, 13 nM and 802 nM, respectively.
Regarding `CC(C)CN(NC(=O)c1ccc(CN2CCN(C)CC2)cc1)c1nc(C#N)ncc1Br`, the IC50 in test [1] turned out to be 0.4 nM; in test [2], 55 nM; in the test on Plasmodium falciparum, 15 nM.
Regarding `CC(C)CN(c1nc(C#N)ncc1Br)N(CCCN1CCN(C)CC1)C(=O)Cc1ccccc1`, the concentration for half-maximal inhibition (IC50) in test [1] came out at 6 nM; in test [2], 27 nM; in the test on Plasmodium falciparum it was 214 nM.
Taken in the same sequence, the figures for `CC(C)CCN(NC(=O)c1ccc(CN2CCN(C)CC2)cc1)c1nc(C#N)ncc1Br` were 4 nM, 68 nM and 262 nM.
On to `CN1CCN(Cc2ccc(C(=O)NN(CC3CCCO3)c3nc(C#N)ncc3Br)cc2)CC1` (configuration not stated), for which the figures for the IC50 (in test [1]; in test [2]; in the test on Plasmodium falciparum) were 14 nM, 99 nM and 1880 nM, respectively.
As for `CN1CCN(Cc2ccc(C(=O)NN(c3nc(C#N)ncc3Br)C3CCOCC3)cc2)CC1`, the IC50 in test [1] amounted to 0.9 nM; in test [2], 17 nM; in the test on Plasmodium falciparum, 59 nM.
As to `CC(C)CN(NC(=O)c1ccc(OCCN2CCOCC2)cc1)c1nc(C#N)ncc1Br`, the half-maximal inhibitory concentration (IC50) in test [1] is 3 nM; in test [2] it was 145 nM; with Plasmodium falciparum it was 622 nM.
Regarding `CN1CCN(Cc2ccc(C(=O)NN(CC3CCCCC3)c3nc(C#N)ncc3Br)cc2)CC1`, the IC50 worked out at 2 nM in test [1], 16 nM in test [2] and 263 nM in the test with Plasmodium falciparum.
On to `CC(C)CN(NC(=O)c1cncc(-c2cccc(CN3CCN(C)CC3)c2)c1)c1nc(C#N)ncc1Br`, for which the IC50 is under 0.5 nM in test [1], 4 nM in test [2] and 2 nM with Plasmodium falciparum.
As to `CC(C)CN(c1nc(C#N)ncc1Br)N(CCCN1CCN(C)CC1)C(=O)c1ccccc1`, the IC50 was 7 nM in test [1], 78 nM in test [2] and 166 nM in the test on Plasmodium falciparum.
The matching figures for `CC(C)CN(NC(=O)Cc1ccc(CN2CCN(C)CC2)cc1)c1nc(C#N)ncc1Cl`: 0.7 nM, 5 nM and 43 nM.
For `CC(C)CN(NC(=O)c1ccc(-c2ccc(CN3CCN(C)CC3)cc2)o1)c1nc(C#N)ncc1Br`, the 50% inhibitory concentration (IC50) in test [1] is under 0.5 nM; in test [2], 5 nM; in the test with Plasmodium falciparum, 17 nM.
Turning to `CC(C)CN(c1nc(C#N)ncc1Cl)N(CCCN1CCN(C)CC1)C(=O)Cc1ccccc1`, the IC50 in test [1] is 11 nM; in test [2], 78 nM; in the test with Plasmodium falciparum, 108 nM.
For `CCCC(C)CN(NC(=O)c1ccc(CN2CCN(C)CC2)cc1)c1nc(C#N)ncc1Br` (configuration not stated), the IC50 worked out at 2 nM in test [1], 52 nM in test [2] and 272 nM in the test with Plasmodium falciparum.
For `CN1CCN(Cc2ccc(C(=O)NN(Cc3ccco3)c3nc(C#N)ncc3Br)cc2)CC1`, the IC50 in test [1] worked out at 4 nM; in test [2] it was 180 nM; in the test with Plasmodium falciparum, 721 nM.
Taken in the same sequence, the figures for `CN1CCN(Cc2ccc(C(=O)NN(CC3CC3)c3nc(C#N)ncc3Br)cc2)CC1` were 5 nM, 330 nM and 1080 nM.
Regarding `CCCN1CCN(Cc2ccc(CC(=O)NN(CC(C)C)c3nc(C#N)ncc3Br)cc2)CC1`, the figures for the IC50 (in test [1]; in test [2]; in the test on Plasmodium falciparum) were 0.2 nM, 3 nM and 18 nM, respectively.
Taken in the same sequence, the figures for `CC(C)CN(NC(=O)C(C)(C)c1ccc(CN2CCN(C)CC2)cc1)c1nc(C#N)ncc1Cl` were 5 nM, 46 nM and 253 nM.
Regarding `CC(C)CN(NC(=O)C(C)(C)c1ccc(CN2CCN(C)CC2)cc1)c1nc(C#N)ncc1Br`, the IC50 stood at 3 nM in test [1], 21 nM in test [2] and 236 nM with Plasmodium falciparum.
On to `CN1CCN(Cc2ccc(C(=O)NN(CCC3CCCC3)c3nc(C#N)ncc3Br)cc2)CC1`, for which the IC50 in test [1] amounted to 4 nM; in test [2] it was 45 nM; with Plasmodium falciparum, 177 nM.
With `CN1CCN(Cc2ccc(C(=O)NN(CC3CCOCC3)c3nc(C#N)ncc3Br)cc2)CC1`, the IC50 in test [1] is 11 nM; in test [2] it was 135 nM; in the test on Plasmodium falciparum, 310 nM.
On to `CC(=O)N1CCC(N(NC(=O)c2ccc(CN3CCN(C)CC3)cc2)c2nc(C#N)ncc2Br)CC1`, for which the IC50 in test [1] was under 0.5 nM; in test [2] it was 26 nM; in the test on Plasmodium falciparum, 28 nM.
As to `CC1OCCC1CN(NC(=O)c1ccc(CN2CCN(C)CC2)cc1)c1nc(C#N)ncc1Br` (configuration not stated), the IC50 in test [1] is 2 nM; in test [2] it was 75 nM; in the test on Plasmodium falciparum it was 193 nM.
With `CC(C)CN(NC(=O)c1cc(CN2CCN(C)CC2)on1)c1nc(C#N)ncc1Br`, the IC50 is 1 nM in test [1], 46 nM in test [2] and 33 nM in the test on Plasmodium falciparum.
With `CCCCC(CCCC)CN(NC(=O)c1ccc(CN2CCN(C)CC2)cc1)c1nc(C#N)ncc1Br`, the IC50 in test [1] amounted to 293 nM; in test [2] it was 656 nM; in the test with Plasmodium falciparum, 566 nM.
For the compound `CN1CCN(Cc2ccc(C(=O)NN(CC3(C)CCCCC3)c3nc(C#N)ncc3Br)cc2)CC1`, the IC50 in test [1] is 5 nM; in test [2], 17 nM; with Plasmodium falciparum it was 1490 nM.
Take `CC(C)N(NC(=O)c1ccc(CN2CCN(C)CC2)cc1)c1nc(C#N)ncc1Br`: the figures for the IC50 (in test [1]; in test [2]; with Plasmodium falciparum) were 29 nM, 1370 nM and 401 nM, respectively.
For the compound `CC(C)CN(NC(=O)c1cc2cccc(CN3CCN(C)CC3)c2o1)c1nc(C#N)ncc1Br`, the IC50 in test [1] stood at 0.4 nM; in test [2], 61 nM; with Plasmodium falciparum, 48 nM.
As for `CN1CCN(Cc2ccc(C(=O)NN(c3nc(C#N)ncc3Br)C3CCC3)cc2)CC1`, the IC50 in test [1] was found to be 2 nM; in test [2], 173 nM; in the test on Plasmodium falciparum, 90 nM.
As to `CCCN1CCN(Cc2ccc(CC(=O)NN(CC(C)C)c3nc(C#N)ncc3Cl)cc2)CC1`, the IC50 in test [1] turned out to be 0.7 nM; in test [2], 6 nM; in the test on Plasmodium falciparum, 41 nM.
In the case of `CN1CCN(Cc2ccc(C(=O)NN(c3nc(C#N)ncc3Br)C3CCCC3(C)C)cc2)CC1` (configuration not stated), the IC50 in test [1] stood at 2 nM; in test [2], 110 nM; in the test with Plasmodium falciparum, 104 nM.
The matching figures for `CC(C)CN(NC(=O)Cc1ccc(OCCN2CCOCC2)cc1)c1nc(C#N)ncc1Cl`: 1 nM, 8 nM and 403 nM.
Taken in the same sequence, the figures for `CC1CCC(N(NC(=O)c2ccc(CN3CCN(C)CC3)cc2)c2nc(C#N)ncc2Br)C1` (configuration not stated) were 0.9 nM, 45 nM and 68 nM.
For the compound `CCC(CC)N(NC(=O)c1ccc(CN2CCN(C)CC2)cc1)c1nc(C#N)ncc1Br`, the figures for the IC50 (in test [1]; in test [2]; in the test with Plasmodium falciparum) were 187 nM, 2040 nM and 1610 nM, respectively.

In general, IC50 refers to the midpoint of a concentration-inhibition curve. A low value points to greater potency in that assay.
